Source: ChEMBL document CHEMBL1125307, “Novel 1,2,4-oxadiazoles and 1,2,4-thiadiazoles as dual 5-lipoxygenase and cyclooxygenase inhibitors” (J Med Chem, 1992)
Each block holds one compound with its values, some of them ahead of it. Active and inactive are the calls of the source. The calls are words filed in the database; no cut-off is given here.

Key:
[1] = tested on: Rattus norvegicus; assay: Compound was evaluated for the antiinflammatory activity by measuring the dose (po) which inhibited Mycobacterium induced foot-pad edema in rats; N=Inactive, <30% inhibition at 10 mg/kg po; assay type: functional, organism-based; design: dose 10 mg/kg
[2] = tested on: Rattus norvegicus; assay: Evaluated for the antiinflammatory activity by measuring the percentage inhibition of edema in the carrageenan foot-pad edema test at the dose of 30 mg/kg; assay type: functional
Summary of the method: (§1)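 Male Wistar rats dosed orally (0.5% HPMC/0.2% Tween 80 or Labrafils, 10 mL/kg) 1 h before subplantar injection of 0.10 mL 1% carrageenan into right hind paw under light anesthesia. Paw volume by mercury plethysmography at challenge and 5 h later; percent inhibition ± SEM versus vehicle group. Doses 10.0 and 30.0 mg/kg po, 7-14 rats per dose.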

[3] = molecular target: T1, Polyunsaturated fatty acid 5-lipoxygenase (Rattus norvegicus, UniProt P12527); assay: Evaluated in vitro for its inhibitory activity against 5-lipoxygenase; N=Inactive, <50% inhibition at 10 uM concentration
T1 sequence (P12527 whole entry): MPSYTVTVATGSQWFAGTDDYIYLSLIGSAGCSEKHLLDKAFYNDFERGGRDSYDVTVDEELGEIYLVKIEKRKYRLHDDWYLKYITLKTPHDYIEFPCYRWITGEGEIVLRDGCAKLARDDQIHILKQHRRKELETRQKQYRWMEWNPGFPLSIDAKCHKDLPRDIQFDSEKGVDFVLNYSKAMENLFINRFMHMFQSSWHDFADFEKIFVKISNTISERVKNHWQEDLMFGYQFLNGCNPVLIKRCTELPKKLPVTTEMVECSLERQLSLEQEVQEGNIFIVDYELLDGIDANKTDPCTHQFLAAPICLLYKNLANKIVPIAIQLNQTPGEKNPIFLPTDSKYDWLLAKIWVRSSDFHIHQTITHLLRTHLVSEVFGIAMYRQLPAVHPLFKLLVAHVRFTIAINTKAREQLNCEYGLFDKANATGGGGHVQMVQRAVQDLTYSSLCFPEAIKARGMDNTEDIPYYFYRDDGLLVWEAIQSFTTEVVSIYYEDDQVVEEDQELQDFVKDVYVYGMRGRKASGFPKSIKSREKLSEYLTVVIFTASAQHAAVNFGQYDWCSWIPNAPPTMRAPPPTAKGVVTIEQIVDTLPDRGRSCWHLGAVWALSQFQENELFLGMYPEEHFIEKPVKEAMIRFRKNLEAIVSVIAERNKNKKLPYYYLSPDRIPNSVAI
Summary of the method: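 RBL-1 cells grown in MEM + 12% FBS, washed in PBS pH 7.4, resuspended at 2×10^6 cells/mL in PBS with 1.0 mM calcium. Preincubated 10 min at room temperature with compound in DMSO, then stimulated with A23187 (5 μM) 7 min at 37 °C; stopped on ice. Supernatant LTB4 by radioimmunoassay.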

[4] = tested on: Rattus norvegicus; assay: Evaluated for the antiinflammatory activity by measuring the percentage inhibition of edema in the carrageenan foot-pad edema test at the dose of 10 mg/kg; assay type: functional; summary of the method: as §1
[5] = molecular target: T2, Cyclooxygenase (Rattus norvegicus, UniProt P35355+Q63921); assay: Evaluated in vitro for its inhibitory activity against Prostaglandin G/H synthase; assay type: protein assay
T2 sequence (P35355 whole entry): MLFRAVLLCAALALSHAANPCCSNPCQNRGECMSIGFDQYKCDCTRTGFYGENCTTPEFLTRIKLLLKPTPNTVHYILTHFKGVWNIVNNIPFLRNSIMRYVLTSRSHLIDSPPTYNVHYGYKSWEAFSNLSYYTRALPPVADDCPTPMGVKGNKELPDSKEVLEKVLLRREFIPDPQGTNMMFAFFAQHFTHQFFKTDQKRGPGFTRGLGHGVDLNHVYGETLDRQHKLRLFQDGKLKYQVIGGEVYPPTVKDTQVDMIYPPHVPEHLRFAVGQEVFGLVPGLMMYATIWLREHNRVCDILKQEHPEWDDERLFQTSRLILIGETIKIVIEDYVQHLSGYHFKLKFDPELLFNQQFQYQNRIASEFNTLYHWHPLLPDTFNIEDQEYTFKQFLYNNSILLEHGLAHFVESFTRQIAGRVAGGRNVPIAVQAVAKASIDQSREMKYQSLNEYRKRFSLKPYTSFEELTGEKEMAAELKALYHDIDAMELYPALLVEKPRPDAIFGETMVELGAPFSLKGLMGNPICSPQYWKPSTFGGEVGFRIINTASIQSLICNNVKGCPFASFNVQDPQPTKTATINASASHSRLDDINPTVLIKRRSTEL
T2 sequence (Q63921 whole entry): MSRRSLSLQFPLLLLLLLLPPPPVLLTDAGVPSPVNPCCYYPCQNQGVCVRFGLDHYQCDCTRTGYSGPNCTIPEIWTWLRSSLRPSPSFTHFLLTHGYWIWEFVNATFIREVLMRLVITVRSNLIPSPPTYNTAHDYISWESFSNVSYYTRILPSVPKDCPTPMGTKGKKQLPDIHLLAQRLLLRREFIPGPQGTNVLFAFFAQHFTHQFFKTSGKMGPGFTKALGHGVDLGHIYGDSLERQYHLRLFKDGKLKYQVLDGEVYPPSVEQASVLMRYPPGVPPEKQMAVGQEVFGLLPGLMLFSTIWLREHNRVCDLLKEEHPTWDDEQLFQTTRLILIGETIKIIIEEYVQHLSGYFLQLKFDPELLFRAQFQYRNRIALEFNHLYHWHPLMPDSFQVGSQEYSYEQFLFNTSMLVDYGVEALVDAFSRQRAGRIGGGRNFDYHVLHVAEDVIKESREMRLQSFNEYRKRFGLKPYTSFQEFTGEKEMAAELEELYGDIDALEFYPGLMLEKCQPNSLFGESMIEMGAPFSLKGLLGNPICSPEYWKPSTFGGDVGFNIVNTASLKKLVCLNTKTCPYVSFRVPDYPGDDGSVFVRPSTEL

[6] = molecular target: T1, Polyunsaturated fatty acid 5-lipoxygenase; assay: Evaluated in vitro for its inhibitory activity against 5-lipoxygenase
[7] = tested on: Rattus norvegicus; assay: Compound was evaluated for the antiinflammatory activity by measuring the percentage inhibition of edema in the carrageenan foot-pad edema test at the dose of 30 mg/kg; N=Inactive, <25% inhibition; assay type: functional, organism-based; design: dose 30 mg/kg; summary of the method: as §1
[8] = species: Rattus norvegicus; assay: Ratio of IC50 against 5-LO to that of CO enzyme.
Summary of the method: (§2)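 In ionophore-stimulated RBL-1 cells (2×10^6/mL, PBS with 1.0 mM Ca, 10 min compound preincubation at room temperature, 5 μM A23187 for 7 min at 37 °C), supernatant LTB₄ (5-LO) and PGF₂α (CO) were each quantified by RIA over 0.10–10.0 μM. IC50s came from linear regression, and the ratio is the 5-LO IC50 over the CO IC50.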

[9] = molecular target: Cyclooxygenase (Rattus norvegicus) (UniProt P35355+Q63921); assay: Inhibitory activity against Prostaglandin G/H synthase at 10 uM; assay type: protein assay
Summary of the method: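 Cyclooxygenase read-out in RBL-1 cells (2×10^6 cells/mL in PBS with 1.0 mM calcium): 10 min room-temperature preincubation with compound in DMSO, A23187 (5 μM) stimulation 7 min at 37 °C, ice stop. Supernatant PGF2α by radioimmunoassay; percent inhibition at a 10 μM screening concentration.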

[10] = tested on: Rattus norvegicus; assay: Compound was evaluated for the antiinflammatory activity by taking the percentage inhibition of edema in the carrageenan foot-pad edema test at the dose of 10 mg/kg; assay type: functional; summary of the method: as §1
[11] = molecular target: T1, Polyunsaturated fatty acid 5-lipoxygenase; assay: Inhibitory activity against 5-Lipoxygenase
Summary of the method: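 Rat basophilic leukemia RBL-1 cells were grown in suspension in MEM with 12% FBS, washed, and resuspended at 2×10^6 cells/mL in PBS pH 7.4 with 1.0 mM calcium. Compound in DMSO was preincubated 10 min at room temperature, then 5 μM A23187 was added for 7 min at 37 °C. LTB₄ in the supernatant was measured by RIA at 0.10–10.0 μM. IC50 was determined by linear regression.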

[12] = tested on: Rattus norvegicus; assay: Compound was evaluated for the antiinflammatory activity by taking the percentage inhibition of edema in the carrageenan foot-pad edema test at the dose of 30 mg/kg; assay type: functional; summary of the method: as §1
[13] = species: Rattus norvegicus; assay: Ratio of IC50 against 5-LO and COX; summary of the method: as §2
[14] = molecular target: T3, Polyunsaturated fatty acid 5-lipoxygenase (Rattus norvegicus) (UniProt P12527); conditions: at 10 µM
T3 sequence (whole entry): T1 sequence (P12527 whole entry)

[15] = tested on: Rattus norvegicus; assay: Evaluated for the antiinflammatory activity by measuring the dose (po) which inhibited Mycobacterium induced foot-pad edema in rats; assay type: functional
[16] = tested on: Rattus norvegicus; assay: Compound was evaluated for the percent rats with ulcers at the dose of 36 mg/kg (number of animals used per group in the experiment are 10 ); assay type: functional
Summary of the method: (§3)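 Male outbred Wistar rats (100-250 g) fasted 24 h, given compound orally in 0.5% HPMC (2 mL/kg), then denied food and water 6 more h. Killed with CO2; stomachs opened along greater curvature and scored for ulcers. Percent of rats with ulcers per dose; up to 200 mg/kg po, 10 rats per dose.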

[17] = tested on: Rattus norvegicus; assay: Compound was evaluated for the percent rats with ulcers at the dose of 30 mg/kg (number of animals used per group in the experiment are 10 ); assay type: functional; summary of the method: as §3
[18] = tested on: Rattus norvegicus; assay: Compound was evaluated for the antiinflammatory activity by taking the percentage inhibition of edema in the carrageenan foot-pad edema test at the dose of 30 mg/kg; N=Inactive, <25% inhibition; assay type: functional, organism-based; design: dose 30 mg/kg; summary of the method: as §1
[19] = tested on: Rattus norvegicus; assay: Evaluated for the percent rats with ulcers at the dose of 200 mg/kg (number of animals used per group in the experiment are 10 ); assay type: functional; summary of the method: as §3
[20] = tested on: Rattus norvegicus; assay: Compound was evaluated for th antiinflammatory activity administering through oral route by taking the inhibitory dose of induced edema in the mycobacterium foot-pad edema test; assay type: functional

Structure (SMILES): CC(C)(C)c1cc(-c2nc(NC=O)no2)cc(C(C)(C)C)c1O
- ID40 [1]: inactive
- inhibition in vivo at 30 mg/kg [2]: 54.3%
- IC50 [3]: Inactive
- inhibition in vivo at 10 mg/kg [4]: 51.5%

Structure (SMILES): CCO/C=N/c1noc(-c2cc(C(C)(C)C)c(O)c(C(C)(C)C)c2)n1
- IC50 [5]: 7200 nM
- inhibition in vivo at 10 mg/kg [10]: 21%
- IC50 [11]: 1500 nM
- inhibition in vivo at 30 mg/kg [12]: 37.3%
- Ratio [13]: 0.21

Structure (SMILES): CN(C)C(=N)Nc1nc(-c2cc(C(C)(C)C)c(O)c(C(C)(C)C)c2)ns1
- inhibition [14]: 72%

Structure (SMILES): Cc1ccc(Cl)c(Nc2ccccc2C(=O)[O-])c1Cl.O.[Na+] [MECLOFENAMATE SODIUM]
- ID40 [15]: 0.4 mg/kg
- inhibition in vivo at 30 mg/kg [2]: 40.8%
- Activity [16]: 50%
- inhibition in vivo at 10 mg/kg [4]: 34.4%

Structure (SMILES): CC(C)(C)c1cc(C2CCOC2=O)cc(C(C)(C)C)c1O (centres undefined)
- IC50 [5]: 150 nM
- ID40 [15]: 3.7 mg/kg
- IC50 [6]: 2500 nM
- Activity [17]: 30%
- inhibition in vivo at 30 mg/kg [2]: 28.4%
- inhibition in vivo at 10 mg/kg [4]: 16.6%
- Ratio [8]: 17

Structure (SMILES): CC(C)(C)c1cc(-c2nc(CCl)no2)cc(C(C)(C)C)c1O
- IC50 [5]: 100 nM
- IC50 [11]: 780 nM
- inhibition [18]: inactive
- Ratio [13]: 7.8

Structure (SMILES): CCOC(=O)c1nc(-c2cc(C(C)(C)C)c(O)c(C(C)(C)C)c2)ns1
- inhibition [14]: 91%

Structure (SMILES): CC(C)(C)c1cc(-c2nnc(S)s2)cc(C(C)(C)C)c1O.C[N+](C)(C)CC[O-]
- Activity [19]: 0%
- IC50 [5]: 800 nM
- inhibition in vivo at 10 mg/kg [10]: 49.9%
- IC50 [11]: 2800 nM
- ID40 [20]: 7.7 mg/kg
- inhibition in vivo at 30 mg/kg [12]: 47.9%
- Ratio [13]: 3.5

More lines, main results first:

- IC50 [5]: 460 nM
- IC50 [6]: 3300 nM
- Ratio [8]: 7.2
Structure (SMILES): Cc1noc(-c2cc(C(C)(C)C)c(O)c(C(C)(C)C)c2)n1
- inhibition [7]: inactive

- inhibition [9]: 78%
- IC50 [3]: Inactive
Structure (SMILES): CNCc1noc(-c2cc(C(C)(C)C)c(O)c(C(C)(C)C)c2)n1

- inhibition [9]: 88%
- IC50 [3]: Inactive
Structure (SMILES): CN(C)c1noc(-c2cc(C(C)(C)C)c(O)c(C(C)(C)C)c2)n1

- IC50 [3]: Inactive
Structure (SMILES): CC(=O)Nc1noc(-c2cc(C(C)(C)C)c(O)c(C(C)(C)C)c2)n1
- inhibition [7]: inactive

- IC50 [5]: 1900 nM
- IC50 [6]: 3600 nM
- Ratio [8]: 1.9
Structure (SMILES): CC(C)(C)c1cc(-c2nc(N)no2)cc(C(C)(C)C)c1O
- ID40 [1]: inactive
- inhibition in vivo at 30 mg/kg [2]: 32.9%
- inhibition in vivo at 10 mg/kg [4]: 43.6%
